Assay results taken from ChEMBL document CHEMBL3407336, “Discovery of 1H-pyrazol-3(2H)-ones as potent and selective inhibitors of protein kinase R-like endoplasmic reticulum kinase (PERK)” (J Med Chem, 2015).

Experiments:
[1] = Intrinsic clearance in rat microsomes; format: ADME, Microsome
[2] = Mean residence time in Sprague-Dawley rat at 1 mg/kg, iv; format: ADME, organism-based; design: dose 1 mg/kg, route intravenous; conditions: in vivo
Summary of the method: (§1)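 PK in male Sprague-Dawley rats or male CD-1 mice. For iv, 1 mg/kg was given as a DMSO solution. For po, compound was given as a solution in the vehicle and at the dose named in each line, with MsOH-acidified vehicles at pH 2.0.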

[3] = Volume of distribution at steady state in Sprague-Dawley rat at 1 mg/kg, iv; format: ADME, organism-based; design: dose 1 mg/kg, route intravenous; conditions: in vivo, read-out: Vdss; summary of the method: as §1
[4] = AUC in Sprague-Dawley rat at 2 mg/kg, po compound dosed in 1% Tween 80/99% OraPlus; format: ADME, organism-based; design: dose 2 mg/kg, route oral; conditions: plasma; summary of the method: as §1
[5] = Clearance in Sprague-Dawley rat at 1 mg/kg, iv; format: ADME, organism-based; design: dose 1 mg/kg, route intravenous; conditions: in vivo; summary of the method: as §1
[6] = Oral bioavailability in Sprague-Dawley rat at 2 mg/kg compound dosed in 1% Tween 80/99% OraPlus; format: ADME, organism-based; conditions: in vivo; summary of the method: as §1
[7] = Oral bioavailability in Sprague-Dawley rat at 2.5 mg/kg compound dosed in 1% Tween 80/2% HPMC/97% H2O with MsOH at pH 2; format: ADME, organism-based; conditions: in vivo; summary of the method: as §1
[8] = AUC in Sprague-Dawley rat at 2.5 mg/kg, po compound dosed in 1% Tween 80/2% HPMC/97% H2O with MsOH at pH 2; format: ADME, organism-based; design: dose 2.5 mg/kg, route oral; conditions: plasma; summary of the method: as §1
[9] = AUC in Sprague-Dawley rat at 2.5 mg/kg, po compound dosed in 1% Pluronic F68/1% HPMC/15% Captisol/83% H2O with MsOH at pH 2; format: ADME, organism-based; design: dose 2.5 mg/kg, route oral; conditions: plasma; summary of the method: as §1
[10] = Oral bioavailability in Sprague-Dawley rat at 2.5 mg/kg compound dosed in 1% Pluronic F68/1% HPMC/15% Captisol/83% H2O with MsOH at pH 2; format: ADME, organism-based; conditions: in vivo; summary of the method: as §1
[11] = test system: Mus musculus; assay: Mean residence time in CD1 mouse at 1 mg/kg, iv; format: ADME, organism-based; design: dose 1 mg/kg, route intravenous; conditions: in vivo; summary of the method: as §1
[12] = test system: Mus musculus; assay: Volume of distribution at steady state in CD1 mouse at 1 mg/kg, iv; format: ADME, organism-based; design: dose 1 mg/kg, route intravenous; conditions: in vivo; summary of the method: as §1
[13] = AUC in CD1 mouse at 2.5 mg/kg, po compound dosed in 1% Pluronic F68/1% HPMC/15% Captisol/83% H2O with MsOH at pH 2; format: ADME, organism-based; design: dose 2.5 mg/kg, route oral; conditions: plasma; summary of the method: as §1
[14] = Oral bioavailability in CD1 mouse at 2.5 mg/kg compound dosed in 1% Pluronic F68/1% HPMC/15% Captisol/83% H2O with MsOH at pH 2; format: ADME, organism-based; conditions: in vivo; summary of the method: as §1

SMILES	MRT [2]	Vd [3]	clearance [5]	AUC [9]	bioavailability [10]	further results
CNc1ncc2cc(-c3c(C)ccc(C(=O)c4c(-c5ccccc5)n(C)n(-c5ccccc5)c4=O)c3N)ccc2n1						microsomal CLint [1]: 29 µL/min/mg
COc1cc2nccc(Oc3ccc(NC(=O)c4c(-c5ccccc5)n(C)n(-c5ccccc5)c4=O)nc3)c2cc1OC	10.4 h	0.73 L/kg	1.17 mL/min/kg			AUC [4]: 20.2 µM·h; bioavailability [6]: 50%
CNc1ncc2cc(-c3cc(C(=O)c4c(-c5ccccc5)n(C)n(-c5ccccc5)c4=O)ccc3C)ccc2n1						microsomal CLint [1]: 497 µL/min/mg
CNc1ncc2cc(-c3cc(C(=O)c4c(-c5ccccc5)n(C)n(-c5ccccc5)c4=O)ccc3N)ccc2n1	0.5 h	0.56 L/kg	16.7 mL/min/kg			bioavailability [7]: 18%; AUC [8]: 0.8 µM·h
CNc1ncc2cc(-c3cc(C(=O)c4c(-c5ccccc5)n(C)n(-c5ccccc5)c4=O)ccc3Cl)ccc2n1						microsomal CLint [1]: 167 µL/min/mg
CNc1ncc2c(F)c(-c3c(C)ccc(C(=O)c4c(-c5ccccc5)n(C)n(-c5ccccc5)c4=O)c3N)ccc2n1	3.9 h	2.2 L/kg	9.5 mL/min/kg	3.8 µM·h	48%	
CNc1ncc2c(Cl)c(-c3c(C)ccc(C(=O)c4c(-c5ccccc5)n(C)n(-c5ccccc5)c4=O)c3N)ccc2n1	5.5 h	2.7 L/kg	8.33 mL/min/kg	3.7 µM·h	49%	
Cc1ncc2cc(-c3c(C)ccc(C(=O)c4c(-c5ccccc5)n(C)n(-c5ccccc5)c4=O)c3N)ccc2n1	1.4 h	2.6 L/kg	36.7 mL/min/kg	1.2 µM·h	69%	
Cc1nc2ccc(-c3c(C)ccc(C(=O)c4c(-c5ccccc5)n(C)n(-c5ccccc5)c4=O)c3N)cc2s1	2.2 h	3.1 L/kg	23.3 mL/min/kg	0.1 µM·h	3%	
CNc1nc2ccc(-c3c(C)ccc(C(=O)c4c(-c5ccccc5)n(C)n(-c5ccccc5)c4=O)c3N)cc2s1	3.1 h	2 L/kg	10.7 mL/min/kg	2.5 µM·h	35%	
Cc1ccc(C(=O)c2c(-c3ccccc3)n(C)n(-c3ccccc3)c2=O)c(N)c1-c1ccc2nc(N)sc2c1	2.2 h	6.5 L/kg	50 mL/min/kg	1 µM·h	67%	
Cc1ccc(C(=O)c2c(-c3ccccc3)n(C)n(-c3ccccc3)c2=O)c(N)c1-c1ccc2nc(C(F)F)sc2c1	5.3 h	5 L/kg	15.7 mL/min/kg	3.4 µM·h	76%	
Cc1ccc(C(=O)c2c(-c3ccccc3)n(C)n(-c3ccccc3)c2=O)c(N)c1-c1ccc2nc(C(F)(F)F)sc2c1	10.8 h	8.1 L/kg	12.5 mL/min/kg	3.2 µM·h	83%	
Cc1ccc2cc(-c3c(C)ccc(C(=O)c4c(-c5ccccc5)n(C)n(-c5ccccc5)c4=O)c3N)ccc2n1	2.3 h	3.6 L/kg	26.7 mL/min/kg	1.4 µM·h	55%	MRT [11]: 5 h; Vdss [12]: 1.2 L/kg; AUC [13]: 8.8 µM·h; bioavailability [14]: 46%
Cc1nc(N)c2c(-c3ccc4c(c3)CCN4C(=O)Cc3cc(F)cc(C(F)(F)F)c3)cn(C)c2n1	11.9 h	1.2 L/kg	1.67 mL/min/kg	23.6 µM·h	98%	
